Source: ChEMBL document CHEMBL1142210, “Plasmid-mediated KPC-2 in a Klebsiella pneumoniae isolate from China” (2007)
≈ marks a conversion by molar mass, not a printed value.

Legend:
Assay type in all cases: functional
Escherichia coli [1] = test: Antimicrobial activity against Escherichia coli DH5-alpha pYW1 transformants expressing KPC2 gene by agar dilution method; settings: DH5alpha
In short: (§1)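 Agar dilution MIC testing run per CLSI (formerly NCCLS) guidelines. Where an agent was combined with clavulanic acid, the clavulanic acid was held at a fixed 4 μg/ml.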

Escherichia coli [2] = test: Antimicrobial activity against Escherichia coli DH5alpha by agar dilution method; in short: as §1
Klebsiella pneumoniae = test: Antimicrobial activity against carbapenem-resistant Klebsiella pneumoniae ZR01 from patient sputum by agar dilution method; in short: as §1
Escherichia coli [3] = test: Antimicrobial activity against Escherichia coli DH5-alpha with pYW2 expressing KPC2 and TEM1 gene by agar dilution method; settings: DH5alpha; in short: as §1
Escherichia coli [4] = test: Antimicrobial activity against Escherichia coli DH5-alpha with pGEM-T EASY expressing TEM1 gene by agar dilution method; settings: DH5alpha; in short: as §1

Compound: NCC[C@H](O)C(=O)N[C@@H]1C[C@H](N)[C@@H](O[C@H]2O[C@H](CN)[C@@H](O)[C@H](O)[C@H]2O)[C@H](O)[C@H]1O[C@H]1O[C@H](CO)[C@@H](O)[C@H](N)[C@H]1O [AMIKACIN]
- MIC (Escherichia coli [1]): 1 µg/mL (≈ 1.71 µM)
- MIC (Escherichia coli [2]): 1 µg/mL (≈ 1.71 µM)
- MIC (Klebsiella pneumoniae): > 256 µg/mL
- MIC (Escherichia coli [3]): 1 µg/mL (≈ 1.71 µM)
- MIC (Escherichia coli [4]): 1 µg/mL (≈ 1.71 µM)

Compound: C[C@H]1[C@H](NC(=O)/C(=N\OC(C)(C)C(=O)O)c2csc(N)n2)C(=O)N1S(=O)(=O)O [AZTREONAM]
- MIC (Escherichia coli [1]): 32 µg/mL (≈ 73.5 µM)
- MIC (Klebsiella pneumoniae): > 256 µg/mL
- MIC (Escherichia coli [3]): 64 µg/mL (≈ 147 µM)

Compound: CO/N=C(\C(=O)N[C@@H]1C(=O)N2C(C(=O)[O-])=C(C[N+]3(C)CCCC3)CS[C@H]12)c1csc(N)n1 [CEFEPIME]
- MIC (Escherichia coli [1]): 2 µg/mL (≈ 4.16 µM)
- MIC (Escherichia coli [2]): 0.032 µg/mL (≈ 0.0666 µM)
- MIC (Klebsiella pneumoniae): > 256 µg/mL
- MIC (Escherichia coli [4]): 0.125 µg/mL (≈ 0.26 µM)

Compound: CO/N=C(\C(=O)N[C@@H]1C(=O)N2C(C(=O)O)=C(COC(C)=O)CS[C@H]12)c1csc(N)n1 [CEFOTAXIME]
- MIC (Escherichia coli [1]): 4 µg/mL (≈ 8.78 µM)
- MIC (Escherichia coli [2]): 0.094 µg/mL (≈ 0.206 µM)
- MIC (Klebsiella pneumoniae): > 256 µg/mL
- MIC (Escherichia coli [3]): 32 µg/mL (≈ 70.3 µM)
- MIC (Escherichia coli [4]): 0.094 µg/mL (≈ 0.206 µM)

Compound: CC(C)(O/N=C(\C(=O)N[C@@H]1C(=O)N2C(C(=O)[O-])=C(C[n+]3ccccc3)CS[C@H]12)c1csc(N)n1)C(=O)O [CEFTAZIDIME]
- MIC (Escherichia coli [1]): 4 µg/mL (≈ 7.32 µM)
- MIC (Escherichia coli [2]): 0.25 µg/mL (≈ 0.457 µM)
- MIC (Klebsiella pneumoniae): > 256 µg/mL
- MIC (Escherichia coli [3]): 32 µg/mL (≈ 58.5 µM)
- MIC (Escherichia coli [4]): 0.5 µg/mL (≈ 0.915 µM)

Compound: CO/N=C(\C(=O)N[C@@H]1C(=O)N2C(C(=O)O)=C(CSc3nc(=O)c(O)nn3C)CS[C@H]12)c1csc(N)n1 [CEFTRIAXONE]
- MIC (Escherichia coli [1]): 8 µg/mL (≈ 14.4 µM)
- MIC (Escherichia coli [2]): 0.094 µg/mL (≈ 0.169 µM)
- MIC (Klebsiella pneumoniae): > 256 µg/mL
- MIC (Escherichia coli [3]): 64 µg/mL (≈ 115 µM)
- MIC (Escherichia coli [4]): 0.094 µg/mL (≈ 0.169 µM)

Compound: O=C(O)c1cn(C2CC2)c2cc(N3CCNCC3)c(F)cc2c1=O [CIPROFLOXACIN]
- MIC (Klebsiella pneumoniae): > 32 µg/mL

Compound: C[C@@H](O)[C@H]1C(=O)N2C(C(=O)O)=C(S[C@@H]3CN[C@H](C(=O)Nc4cccc(C(=O)O)c4)C3)[C@H](C)[C@H]12 [ERTAPENEM]
- MIC (Escherichia coli [1]): 0.5 µg/mL (≈ 1.05 µM)
- MIC (Escherichia coli [2]): 0.008 µg/mL (≈ 0.0168 µM)
- MIC (Klebsiella pneumoniae): > 256 µg/mL
- MIC (Escherichia coli [3]): 2 µg/mL (≈ 4.21 µM)
- MIC (Escherichia coli [4]): 0.012 µg/mL (≈ 0.0252 µM)

Compound: C[C@@H](O)[C@H]1C(=O)N2C(C(=O)O)=C(SCCNC=N)C[C@H]12 [IMIPENEM ANHYDROUS]
- MIC (Escherichia coli [1]): 4 µg/mL (≈ 13.4 µM)
- MIC (Klebsiella pneumoniae): > 32 µg/mL
- MIC (Escherichia coli [3]): 8 µg/mL (≈ 26.7 µM)

Compound: C[C@@H](O)[C@H]1C(=O)N2C(C(=O)O)=C(S[C@@H]3CN[C@H](C(=O)N(C)C)C3)[C@H](C)[C@H]12 [MEROPENEM]
- MIC (Escherichia coli [1]): 4 µg/mL (≈ 10.4 µM)
- MIC (Escherichia coli [2]): 0.06 µg/mL (≈ 0.156 µM)
- MIC (Klebsiella pneumoniae): > 32 µg/mL
- MIC (Escherichia coli [3]): 4 µg/mL (≈ 10.4 µM)
- MIC (Escherichia coli [4]): 0.06 µg/mL (≈ 0.156 µM)

Compound: CO[C@H]1/C=C/O[C@@]2(C)Oc3c(C)c(O)c4c(O)c(c(/C=N/N5CCN(C)CC5)c(O)c4c3C2=O)NC(=O)/C(C)=C\C=C\[C@H](C)[C@H](O)[C@@H](C)[C@@H](O)[C@@H](C)[C@H](OC(C)=O)[C@@H]1C [RIFAMPIN]
- MIC (Escherichia coli [1]): 16 µg/mL (≈ 19.4 µM)
- MIC (Escherichia coli [2]): 16 µg/mL (≈ 19.4 µM)
- MIC (Klebsiella pneumoniae): 16 µg/mL (≈ 19.4 µM)
- MIC (Escherichia coli [3]): 16 µg/mL (≈ 19.4 µM)
- MIC (Escherichia coli [4]): 16 µg/mL (≈ 19.4 µM)

Compound: COLISTIN
- MIC (Escherichia coli [1]): 0.5 µg/mL
- MIC (Escherichia coli [2]): 0.5 µg/mL
- MIC (Klebsiella pneumoniae): 0.5 µg/mL
- MIC (Escherichia coli [3]): 0.5 µg/mL
- MIC (Escherichia coli [4]): 0.5 µg/mL

Compound: POLYMYXIN B
- MIC (Escherichia coli [1]): 1 µg/mL
- MIC (Escherichia coli [2]): 1 µg/mL
- MIC (Klebsiella pneumoniae): 2 µg/mL
- MIC (Escherichia coli [3]): 1 µg/mL
- MIC (Escherichia coli [4]): 1 µg/mL
